According to ChEMBL document CHEMBL2412984, “Indole derivatives as dual-effective agents for the treatment of neurodegenerative diseases: synthesis, biological evaluation, and molecular modeling studies” (Bioorg Med Chem, 2013):
The source made the active and inactive calls. No cut-off for these calls is given here.

Experiments:
[1] = Antioxidant activity assessed as inhibition of ABTS free radical generation at 17 uM after 20 mins by UV spectrophotometric analysis relative to control; assay type: functional
Procedure, shortened: (§1)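 ABTS radical cation formed by mixing ABTS diammonium salt (96 mg) and potassium persulfate (33 mg) in 25 mL 0.1 M phosphate buffer pH 7.0, then left in the dark at room temperature for 16 h before use. Samples made fresh as 2 mM stocks in methanol/phosphate buffer 1:1 and assayed in triplicate. Absorbance read at 734 nm; %I = (A_blank − A_sample)/A_blank.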

[2] = Antioxidant activity assessed as inhibition of ABTS free radical generation after 20 mins by UV spectrophotometric analysis relative to control; assay type: functional; procedure, shortened: as §1
[3] = Antioxidant activity assessed as inhibition of ABTS free radical generation at 33 uM after 20 mins by UV spectrophotometric analysis relative to control; assay type: functional
Procedure, shortened: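 ABTS radical cation was generated from ABTS diammonium salt and potassium persulfate in 0.1 M phosphate buffer, pH 7.0, and left in the dark at room temperature for 16 h before use. Sample stocks (2 mM) were freshly prepared in methanol/phosphate buffer 1:1 and tested in triplicate. Absorbance was read at 734 nm, with inhibition calculated as %I = (A_blank − A_sample)/A_blank.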

[4] = molecular target: Glutamate receptor ionotropic, NMDA 2B (Rattus norvegicus, UniProt Q00960); assay: Displacement of [3H]-ifenprodil from Wistar rat cerebral cortex GluN2B after 120 mins; assay type: tissue-based
Procedure, shortened: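 Membranes from cerebral cortices of male Wistar-derived rats (175 g) prepared in Tris–HCl pH 7.4. A 5 mg aliquot was incubated with 2 nM [3H]ifenprodil plus 5 μM GBR-12909, which blocks non-polyamine-sensitive sites, for 120 min at 4 °C. Nonspecific binding defined with 10 μM ifenprodil. Membranes filtered, washed and counted. Three test concentrations run in duplicate.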

Sequence of Glutamate receptor ionotropic, NMDA 2B (Q00960 whole entry): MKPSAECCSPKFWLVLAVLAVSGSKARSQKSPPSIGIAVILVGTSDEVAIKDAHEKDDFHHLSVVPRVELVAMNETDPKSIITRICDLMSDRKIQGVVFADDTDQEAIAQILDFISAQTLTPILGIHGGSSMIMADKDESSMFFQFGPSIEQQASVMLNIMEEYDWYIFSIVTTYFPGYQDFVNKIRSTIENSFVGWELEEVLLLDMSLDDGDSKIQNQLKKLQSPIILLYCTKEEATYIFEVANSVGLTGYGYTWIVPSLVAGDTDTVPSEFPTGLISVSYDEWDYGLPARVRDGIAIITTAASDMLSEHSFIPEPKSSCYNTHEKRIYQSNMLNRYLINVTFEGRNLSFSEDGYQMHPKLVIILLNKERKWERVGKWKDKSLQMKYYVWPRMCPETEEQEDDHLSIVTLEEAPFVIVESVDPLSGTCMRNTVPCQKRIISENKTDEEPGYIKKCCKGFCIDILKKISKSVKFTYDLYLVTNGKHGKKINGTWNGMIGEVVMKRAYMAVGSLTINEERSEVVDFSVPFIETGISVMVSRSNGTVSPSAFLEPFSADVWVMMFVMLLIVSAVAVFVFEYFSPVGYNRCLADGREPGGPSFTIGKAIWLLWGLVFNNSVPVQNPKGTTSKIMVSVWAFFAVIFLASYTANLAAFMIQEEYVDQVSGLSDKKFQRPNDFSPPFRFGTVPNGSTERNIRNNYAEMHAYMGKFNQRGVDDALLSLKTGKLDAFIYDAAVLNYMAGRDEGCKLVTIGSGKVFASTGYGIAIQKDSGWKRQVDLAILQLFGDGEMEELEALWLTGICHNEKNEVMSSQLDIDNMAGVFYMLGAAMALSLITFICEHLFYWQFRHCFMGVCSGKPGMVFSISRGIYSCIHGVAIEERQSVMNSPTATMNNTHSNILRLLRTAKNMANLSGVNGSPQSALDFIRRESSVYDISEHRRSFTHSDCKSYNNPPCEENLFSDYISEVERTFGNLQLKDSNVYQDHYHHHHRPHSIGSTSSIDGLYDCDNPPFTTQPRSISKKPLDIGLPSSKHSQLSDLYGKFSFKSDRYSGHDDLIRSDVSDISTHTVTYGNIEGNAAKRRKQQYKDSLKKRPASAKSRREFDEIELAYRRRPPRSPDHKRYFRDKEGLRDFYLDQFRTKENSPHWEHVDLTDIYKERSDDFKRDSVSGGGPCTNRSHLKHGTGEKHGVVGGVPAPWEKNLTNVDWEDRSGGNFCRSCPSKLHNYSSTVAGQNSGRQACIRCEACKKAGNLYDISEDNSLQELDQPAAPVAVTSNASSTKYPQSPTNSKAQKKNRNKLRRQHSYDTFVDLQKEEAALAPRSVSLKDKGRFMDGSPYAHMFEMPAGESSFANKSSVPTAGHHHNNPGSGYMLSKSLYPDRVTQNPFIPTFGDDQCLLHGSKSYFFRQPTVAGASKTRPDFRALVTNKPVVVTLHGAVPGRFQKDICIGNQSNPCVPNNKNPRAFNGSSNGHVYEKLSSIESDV

Structure (SMILES) | inhibition [1] | inhibition [2] | inhibition [3] [%] | IC50 [4] [nM]
O=C(C(=O)N1CCC(Cc2ccccc2)CC1)c1c[nH]c2ccc(O)cc12 | 80.1% | Dose-dependent effect | – | –
O=C(O)c1cc(O)c(O)c(O)c1 | > 94.1% | – | – | –
c1ccc2[nH]ccc2c1 | inactive | – | 25 | –
O=C(C(=O)N1CCC(Cc2ccccc2)CC1)c1c[nH]c2cc(O)ccc12 | 70.7% | Dose-dependent effect | – | –
O=C(CN1CCC(Cc2ccccc2)CC1)c1c[nH]c2cc(O)ccc12 | > 93.9% | Dose-dependent effect | – | –
O=C(O)/C=C/c1ccc(O)c(O)c1 | 71.5% | – | – | –
O=C(CN1CCC(Cc2ccccc2)CC1)c1c[nH]c2ccc(O)cc12 | > 92.1% | Dose-dependent effect | – | –
O=C(NC1CCN(CC(=O)c2c[nH]c3ccc(O)cc23)CC1)c1ccc(O)c(O)c1 | > 94.1% | Dose-dependent effect | – | 660
COc1ccc2[nH]ccc2c1 | inactive | – | 47.6 | –
